Publication PMC5760440 (Journal of immunology (Baltimore, Md. : 1950), 2017)
Ends that are not written are not given here.

Assays:
A/J mice = assay: Induction of myocarditis by immunization with SERCA2a peptides, histology; format: in vivo, mouse; details: individual peptide/CFA + PT; for Total inflammatory foci (Mean ± SEM): day 21, H&E heart sections; for Severity of lesions, Atria, Number of animals affected (%), Mild / Severity of lesions, Ventricle, Number of animals affected (%), Mild / Severity of lesions, Atria, Number of animals affected (%), Normal / Severity of lesions, Ventricle, Number of animals affected (%), Normal / Severity of lesions, Atria, Number of animals affected (%), Severe / Severity of lesions, Ventricle, Number of animals affected (%), Severe: day 21, H&E; for Severity of lesions, Atria, Number of animals affected (%), Mild / Severity of lesions, Ventricle, Number of animals affected (%), Mild: mild = 1–5 foci; for Severity of lesions, Atria, Number of animals affected (%), Normal / Severity of lesions, Ventricle, Number of animals affected (%), Normal: normal = 0 foci; for Severity of lesions, Atria, Number of animals affected (%), Severe / Severity of lesions, Ventricle, Number of animals affected (%), Severe: severe = 26 foci and above
Summary of the method: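 Mice got peptide/CFA emulsion (M. tuberculosis H37RA extract 5 mg/ml), 50–100 μg individual peptide, s.c. at inguinal and sternum sites on days 0 and 7. Pertussis toxin 100 ng/mouse i.p. on days 0 and 2. Controls: untreated, CFA+PT. Organs harvested day 21, formalin-fixed, 5 μm H&E sections ~150 μm apart. Blinded foci counts scored 0 / 1–5 / 6–25 / ≥26.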

LNCs = assay: Cytokine secretion by restimulated LNCs, cytokine bead array; format: cell-based, mouse; details: supernatants of LNCs from mice immunized with the named peptide (Fig. S2c)

Row | Substance | Total inflammatory foci (Mean ± SEM) (A/J mice) | Severity of lesions, Atria, Number of animals affected (%), Mild (A/J mice) | Severity of lesions, Ventricle, Number of animals affected (%), Mild (A/J mice) | Severity of lesions, Atria, Number of animals affected (%), Normal (A/J mice) | Severity of lesions, Ventricle, Number of animals affected (%), Normal (A/J mice) | Severity of lesions, Atria, Number of animals affected (%), Severe (A/J mice) | Severity of lesions, Ventricle, Number of animals affected (%), Severe (A/J mice) | Cytokine pattern of peptides inducing mild disease (LNCs) | Total inflammatory foci (Mean ± SEM) (A/J mice; SEM)
1 | SERCA2a 591-610: N-terminally acetylated 20-mer peptide of SERCA2a, residues 591-610 (Ac-TFVGCVGMLDPPRIEVASSV; UniProt P16615 591-610, looked up, fragment) | 0 | 0 (0) % | 0 (0) % | 5 | 5 | 0 (0) % | 0 (0) % |  | 
2 | SERCA2a 471-490: N-terminally acetylated 20-mer peptide of SERCA2a, residues 471-490 (Ac-CNSVIKQLMKKEFTLEFSRD; UniProt P16615 471-490, looked up, fragment) | 0 | 0 (0) % | 0 (0) % | 5 | 5 | 0 (0) % | 0 (0) % |  | 
3 | SERCA2a 31-50: N-terminally acetylated 20-mer peptide of SERCA2a, residues 31-50 (Ac-KLKERWGSNELPAEEGKTLL; UniProt P16615 31-50, looked up, fragment) |  | 0 (0) % | 0 (0) % | 5 | 4 | 0 (0) % | 0 (0) % | produced mainly IFN-γ | 8.00 ± 0.00
4 | SERCA2a 951-970: N-terminally acetylated 20-mer peptide of SERCA2a, residues 951-970 (Ac-PLPLIFQITPLNVTQWLMVL; UniProt P16615 951-970, looked up, fragment) |  | 1 (10) % | 0 (0) % | 8 | 9 | 1 (10) % | 1 (10) % |  | 40.00 ± 39.00
5 | SERCA2a 171-190: N-terminally acetylated 20-mer peptide of SERCA2a, residues 171-190 (Ac-TTLRVDQSILTGESVSVIKH; UniProt P16615 171-190, looked up, fragment) |  | 1 (20) % | 1 (20) % | 4 | 4 | 0 (0) % | 0 (0) % |  | 2.00 ± 0.00
6 | SERCA2a 601-620: N-terminally acetylated 20-mer peptide of SERCA2a, residues 601-620 (Ac-PPRIEVASSVKLCRQAGIRV; UniProt P16615 601-620, looked up, fragment) | 0 | 0 (0) % | 0 (0) % | 5 | 5 | 0 (0) % | 0 (0) % |  | 
7 | SERCA2a 161-180: N-terminally acetylated 20-mer peptide of SERCA2a, residues 161-180 (Ac-ADIRLTSIKSTTLRVDQSIL; UniProt P16615 161-180, looked up, fragment) |  |  | 3 (30) % | 6 | 7 | 0 (0) % | 0 (0) % | underproduction of both IFN-γ and IL-17A | 2.50 ± 0.64
8 | SERCA2a 311-330: N-terminally acetylated 20-mer peptide of SERCA2a, residues 311-330 (Ac-LPAVITTCLALGTRRMAKKN; UniProt P16615 311-330, looked up, fragment) | 0 | 0 (0) % | 0 (0) % | 5 | 5 | 0 (0) % | 0 (0) % |  | 
9 | SERCA2a 481-500: N-terminally acetylated 20-mer peptide of SERCA2a, residues 481-500 (Ac-KEFTLEFSRDRKSMSVYCTP; UniProt P16615 481-500, looked up, fragment) | 0 | 0 (0) % | 0 (0) % | 5 | 5 | 0 (0) % | 0 (0) % |  | 
10 | SERCA2a 821-840: N-terminally acetylated 20-mer peptide of SERCA2a, residues 821-840 (Ac-RNPKEPLISGWLFFRYLAIG; UniProt P16615 821-840, looked up, fragment) | 0 | 0 (0) % | 0 (0) % | 5 | 5 | 0 (0) % | 0 (0) % |  | 
